ChEMBL document CHEMBL3091406, “Design and synthesis of novel antimicrobials with activity against Gram-positive bacteria and mycobacterial species, including M. tuberculosis” (2013)
≈ marks a conversion by molar mass, not a printed value.

Tests used:
Type in all cases: functional
Escherichia coli = test: Antibacterial activity against Escherichia coli […] by CLSI method
Bacillus cereus = test: Antibacterial activity against Bacillus cereus by CLSI method
[1] = system: Mycolicibacterium smegmatis; test: Antimycobacterial activity against Mycobacterium smegmatis
Staphylococcus aureus = test: Antibacterial activity against Staphylococcus aureus ATCC 29213 by CLSI method
Mycobacterium avium = test: Antimycobacterial activity against Mycobacterium avium
Outline: (§1)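 MIC in Middlebrook 7H9 broth with 10% OADC; strains from University of Wisconsin-La Crosse culture collection; rifampin as positive control; reported MIC is compiled from geometric means of three separate runs.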

[2] = system: Mycobacterium intracellulare; test: Antimycobacterial activity against Mycobacterium intracellulare; outline: as §1
Mycobacteroides chelonae = test: Antimycobacterial activity against Mycobacterium chelonae; outline: as §1
Mycobacterium kansasii = test: Antimycobacterial activity against Mycobacterium kansasii; outline: as §1
[3] = system: Mycolicibacterium fortuitum; test: Antimycobacterial activity against Mycobacterium fortuitum; outline: as §1
[4] = system: Mycolicibacterium smegmatis; test: Ratio of rifampin MIC to compound MIC for Mycobacterium smegmatis
[5] = system: Mycobacterium tuberculosis; test: Ratio of ethambutol MIC to compound MIC for Mycobacterium tuberculosis H37Rv after 7 days by BacTiter-Glo method
[6] = system: Mycobacterium tuberculosis; test: Antimycobacterial activity against Mycobacterium tuberculosis H37Rv after 7 days by BacTiter-Glo method; settings: 168 h
Outline: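 Strain H37Rv in 384-well plates, Middlebrook 7H12 broth with palmitate and 0.5% BSA; compounds diluted in medium to 2× final concentration; inoculum 1-2 × 10⁵ CFU/mL; amikacin positive control on every plate; 7 days at 37 °C, ~95% humidity; compound autofluorescence pre-read (ex 535/em 590 nm); BacTiter-Glo reagent added, 20 min room temperature, luminescence read.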

Structure (SMILES)	MIC (Escherichia coli) [µg/mL]	MIC (Bacillus cereus) [µg/mL]	MIC [1] [µg/mL]	MIC (Staphylococcus aureus) [µg/mL]	MIC (Mycobacterium avium) [µg/mL]	MIC [2] [µg/mL]	MIC (Mycobacteroides chelonae) [µg/mL]	MIC (Mycobacterium kansasii) [µg/mL]	MIC [3] [µg/mL]	Ratio [4]	Ratio [5]	MIC [6] [µg/mL]
CC(C)N(C(=O)/C=C\Sc1nc2ccccc2s1)C(C)C	> 128	> 128	> 128	> 128								
CN(C)[C@@H]1C(O)=C(C(N)=O)C(=O)[C@@]2(O)C(O)=C3C(=O)c4c(O)cccc4[C@@](C)(O)[C@H]3C[C@@H]12 [TETRACYCLINE]	1 (≈ 2.25 µM)			0.25 (≈ 0.563 µM)								
CC(C)N(C(=O)/C=C\Sc1ccc(C(C)(C)C)cc1)C(C)C	> 128	> 128	64 (≈ 200 µM)	> 128								
CCOC(=O)c1ccccc1C(=O)c1ccc(C(C)(C)C)cc1	> 128		> 128	> 128	> 128	> 128	> 128	> 128	> 128			
CCOC(=O)/C=C\C(=O)c1cc2ccccc2s1	128 (≈ 492 µM)		4 (≈ 15.4 µM)	1 (≈ 3.84 µM)	16 (≈ 61.5 µM)	4 (≈ 15.4 µM)	8 (≈ 30.7 µM)	8 (≈ 30.7 µM)	16 (≈ 61.5 µM)	16	3	0.4 (≈ 1.54 µM)
CNC(=O)/C=C\Sc1ccc(C(C)(C)C)cc1	> 128	128 (≈ 513 µM)	> 128	> 128								
CC(C)(C)c1ccc(C(=O)/C=C/C(=O)O)cc1	> 128		> 128	32 (≈ 138 µM)					> 125			
CN(C(=O)/C=C\Sc1ccc(C(C)(C)C)cc1)c1ccccc1	> 128	> 128	32 (≈ 98.3 µM)	> 128								
CC[C@@H](CO)NCCN[C@@H](CC)CO [ETHAMBUTOL]												1.2 (≈ 5.87 µM)
CO[C@H]1/C=C/O[C@@]2(C)Oc3c(C)c(O)c4c(O)c(c(/C=N/N5CCN(C)CC5)c(O)c4c3C2=O)NC(=O)/C(C)=C\C=C\[C@H](C)[C@H](O)[C@@H](C)[C@@H](O)[C@@H](C)[C@H](OC(C)=O)[C@@H]1C [RIFAMPIN]			64 (≈ 77.8 µM)		2 (≈ 2.43 µM)	1 (≈ 1.22 µM)	32 (≈ 38.9 µM)	0.5 (≈ 0.608 µM)	32 (≈ 38.9 µM)			< 0.03
CC(C)=CCOC(=O)/C=C/C(=O)c1ccc(C(C)(C)C)cc1	> 128		> 128	0.5 (≈ 1.66 µM)	> 128	> 128	32 (≈ 107 µM)	> 128	64 (≈ 213 µM)			
CCOC(=O)[C@@H]1C[C@H]1C(=O)c1ccc(C(C)(C)C)cc1	> 128		16 (≈ 58.3 µM)	64 (≈ 233 µM)					64 (≈ 233 µM)			
CCOC(=O)[C@@H]1O[C@H]1C(=O)c1ccc(C(C)(C)C)cc1	> 128		128 (≈ 463 µM)	32 (≈ 116 µM)					> 128			
CCOC(=O)CCCc1ccc(C(C)(C)C)cc1	> 128		64 (≈ 258 µM)	> 128	> 128	> 128	32 (≈ 129 µM)	128 (≈ 515 µM)	32 (≈ 129 µM)			
CCOC(=O)/C=C/Cc1ccc(C(C)(C)C)cc1	> 128		> 128	16 (≈ 64.9 µM)	> 128	> 128	> 128	> 128	> 128			
CCOC(=O)/C=C/C(=O)c1ccc(C(C)(C)C)cc1	> 128	4 (≈ 15.4 µM)	8 (≈ 30.7 µM)	2 (≈ 7.68 µM)	16 (≈ 61.5 µM)	4 (≈ 15.4 µM)	8 (≈ 30.7 µM)	32 (≈ 123 µM)	4 (≈ 15.4 µM)	8	1.5	0.8 (≈ 3.07 µM)
NNC(=O)c1ccncc1 [ISONIAZID]												0.25 (≈ 1.82 µM)
CC(C)(C)c1ccc(S/C=C\C(=O)Nc2ccccc2)cc1	> 128	> 128	> 128	> 128								
CC(C)(C)c1ccc(S/C=C\C(=O)NC2CC2)cc1	> 128	> 128	> 128	> 128								
CC(C)(C)c1ccc(S/C=C\C(=O)O)cc1	> 128	128 (≈ 542 µM)	> 128	> 128								
CCOC(=O)CCC(=O)c1ccc(C(C)(C)C)cc1	> 128		> 128	> 128	> 128	> 128	> 128	> 128	> 128			
CCOC(=O)/C=C\Sc1ccc(C(C)(C)C)cc1	> 128	> 128	16 (≈ 60.5 µM)	> 128								
CN(C)C(=O)/C=C\Sc1ccc(C(C)(C)C)cc1	> 128	16 (≈ 60.7 µM)	64 (≈ 243 µM)	> 128								
CC(C)(C)c1ccc(S/C=C\C(=O)OCC2CC2)cc1	> 128	128 (≈ 441 µM)	16 (≈ 55.1 µM)	> 128								
CCOC(=O)C#CC(=O)c1ccc(C(C)(C)C)cc1	> 128	> 128	> 128	> 128	> 128	> 128	> 128	> 128	> 128			
CCOC(=O)/C=C\C(=O)c1ccc(C(C)(C)C)cc1	> 128	8 (≈ 30.7 µM)	8 (≈ 30.7 µM)	4 (≈ 15.4 µM)	32 (≈ 123 µM)	8 (≈ 30.7 µM)	16 (≈ 61.5 µM)	64 (≈ 246 µM)	8 (≈ 30.7 µM)	8	1.5	0.8 (≈ 3.07 µM)
O=C(O)/C=C\Sc1nc2ccccc2s1	> 128	> 128	> 128	> 128								
CCOC(=O)CCSc1ccc(C(C)(C)C)cc1	> 128	> 128	> 128	> 128	> 128	> 128	> 128	> 128	> 128			
